In ChEMBL document CHEMBL1127375, “Nucleic acid related compounds. 84. Synthesis of 6'-(E and Z)-halohomovinyl derivatives of adenosine, inactivation of S-adenosyl-L-homocysteine hydrolase, and correlation of anticancer and antiviral potencies with enzyme inhibition” (J Med Chem, 1994):
In brackets after ≈: the same amount, converted by molar mass.

Columns and labels:
CCRF-CEM = assay: Tested for in vitro cytostatic activity against CEM cells; format: functional, cell-based; conditions: Homo sapiens
Summary of the method: (§1)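 Cells seeded at 5 × 10^5/mL (murine L1210 leukemia, FM3A mammary carcinoma) or 7.5 × 10^5/mL (human Molt-4 clone 8, CEM) and exposed to varying compound concentrations. Incubation at 37 °C in humidified CO2 was 2 days for L1210/FM3A and 3 days for Molt-4/CEM. Viable cells were Coulter-counted; IC50 is the concentration reducing viable cell number by 50%. Means of at least two to three determinations.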

FM3A = assay: Tested for in vitro cytostatic activity against murine mammary carcinoma (FM3A); format: functional, cell-based; conditions: Mus musculus; summary of the method: as §1
L1210 = assay: Tested for in vitro cytostatic activity against murine leukemia L1210; format: functional, cell-based; conditions: Mus musculus; summary of the method: as §1
E6SM [1] = assay: Tested for the antiviral activity against HSV-1 (KOS) in human E6SM cells; format: functional
Summary of the method: (§2)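 Confluent E6SM, HeLa or Vero cultures were inoculated with 100 CCID50 of virus and allowed 1 h adsorption. Residual virus was removed, then cells were incubated with compound at 400, 200, 100 … μg/mL. Virus-induced cytopathicity was scored once complete in untreated infected controls. MIC is the minimum inhibitory concentration.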

E6SM [2] = assay: Tested for the antiviral activity against HSV-2 in human E6SM cells; format: functional; summary of the method: as §2
E6SM [3] = assay: Tested for the antiviral activity against Vaccinia virus in human E6SM cells; format: functional; summary of the method: as §2
E6SM [4] = assay: Tested for the antiviral activity against Vesicular stomatitis virus in human E6SM cells; format: functional; summary of the method: as §2
E6SM [5] = assay: Tested for the minimum cytotoxic concentration against E6SM cells; format: functional; conditions: Homo sapiens
Summary of the method: (§3)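 Uninfected E6SM, HeLa or Vero cultures were incubated with serial compound concentrations (400, 200, 100 … μg/mL). Cytotoxicity was judged as microscopically detectable alteration of normal cell morphology. The value is the minimum concentration causing this alteration.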

HeLa [6] = assay: Tested for the antiviral activity against Coxsackie B4 virus in human HeLa cells; format: functional; summary of the method: as §2
HeLa [7] = assay: Tested for the antiviral activity against Vesicular stomatitis virus in human HeLa cells; format: functional; summary of the method: as §2
HeLa [8] = assay: Tested for the minimum cytotoxic concentration against HeLa cells; format: functional; conditions: Homo sapiens; summary of the method: as §3
MOLT-4 [9] = assay: Tested for in vitro cytostatic activity against human lymphoblast Molt-4 (Clone8); format: functional, cell-based; summary of the method: as §1
Adenosylhomocysteinase [10] = molecular target: T1, Adenosylhomocysteinase (Homo sapiens, UniProt P23526); assay: Tested for kinetic constant for the inhibition of recombinant human placental S-Adenosyl-L-homocysteine Hydrolase
Target sequence in this assay (P23526 whole entry): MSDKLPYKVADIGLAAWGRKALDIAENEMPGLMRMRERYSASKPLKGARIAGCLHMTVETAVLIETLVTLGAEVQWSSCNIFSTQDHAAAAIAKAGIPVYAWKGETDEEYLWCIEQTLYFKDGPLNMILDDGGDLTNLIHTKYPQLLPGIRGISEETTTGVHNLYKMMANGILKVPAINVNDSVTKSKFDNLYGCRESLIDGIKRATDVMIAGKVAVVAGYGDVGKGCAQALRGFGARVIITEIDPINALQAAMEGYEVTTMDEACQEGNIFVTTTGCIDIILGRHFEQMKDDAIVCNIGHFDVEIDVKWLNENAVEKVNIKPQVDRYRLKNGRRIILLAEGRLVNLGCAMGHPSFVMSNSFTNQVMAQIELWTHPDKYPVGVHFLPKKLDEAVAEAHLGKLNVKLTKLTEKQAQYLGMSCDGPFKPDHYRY

Vero [11] = assay: Tested for the minimum cytotoxic concentration against Vero cells; format: functional; conditions: Chlorocebus sabaeus; summary of the method: as §3
Vero [12] = assay: Tested for the antiviral activity against Parainfluenza-3 virus in simian Vero cells; format: functional; conditions: Chlorocebus sabaeus; summary of the method: as §2
Vero [13] = assay: Tested for the antiviral activity against forest virus in simian Vero cells; format: functional; conditions: Chlorocebus sabaeus; summary of the method: as §2
Vero [14] = assay: Tested for the antiviral activity against Sindbis virus in simian Vero cells; format: functional; conditions: Chlorocebus sabaeus; summary of the method: as §2
Vero [15] = assay: Tested for the antiviral activity against reovirus-1 in simian Vero cells; format: functional; conditions: Chlorocebus sabaeus; summary of the method: as §2
[16] = Tested ratio of kinact to that of Ki
Summary of the method: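 Purified recombinant human placental AdoHcy hydrolase (10 nM) preincubated with various inhibitor concentrations for various times at 37 °C, pH 7.2, in 50 mM potassium phosphate with 1 mM EDTA. Residual activity was measured in the synthetic direction by adding Ado and homocysteine for 5 min. The reaction was stopped with perchloric acid and AdoHcy quantified by C-18 HPLC at 258 nm. Ki and kinact were derived from 1/Kapp = 1/kinact + Ki/kinact[I].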

Adenosylhomocysteinase [17] = molecular target: T1, Adenosylhomocysteinase
Target sequence in this assay (P23526 2-432 limits assumed): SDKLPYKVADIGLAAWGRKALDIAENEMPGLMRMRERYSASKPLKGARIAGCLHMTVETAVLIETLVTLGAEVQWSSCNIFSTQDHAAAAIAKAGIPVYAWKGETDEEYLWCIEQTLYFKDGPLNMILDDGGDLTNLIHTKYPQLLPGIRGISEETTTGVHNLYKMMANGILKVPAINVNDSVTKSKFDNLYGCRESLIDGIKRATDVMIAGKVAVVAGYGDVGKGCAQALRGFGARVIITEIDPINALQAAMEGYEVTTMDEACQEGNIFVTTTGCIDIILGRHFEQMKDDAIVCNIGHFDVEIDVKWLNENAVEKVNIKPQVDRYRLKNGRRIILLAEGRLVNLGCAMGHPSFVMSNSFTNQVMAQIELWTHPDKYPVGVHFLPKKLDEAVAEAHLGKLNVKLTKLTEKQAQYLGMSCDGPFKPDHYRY

HeLa [18] = assay: Tested for the antiviral activity against Coxsackie B4 virus in Human HeLa cells; format: functional; summary of the method: as §2
HeLa [19] = assay: Tested for the antiviral activity against polio-1 virus in human HeLa cells; format: functional; summary of the method: as §2
E6SM [20] = assay: Tested for the antiviral activity against HSV-2 in Human E6SM cells; format: functional; summary of the method: as §2
E6SM [21] = assay: Tested for the minimum cytotoxic concentration on E6SM cells; format: functional; conditions: Homo sapiens; summary of the method: as §3
HeLa [22] = assay: Tested for the minimum cytotoxic concentration on HeLa cells; format: functional; conditions: Homo sapiens; summary of the method: as §3
Vero [23] = assay: Tested for the minimum cytotoxic concentration on Vero cells; format: functional; conditions: Chlorocebus sabaeus; summary of the method: as §3
Vero [24] = assay: Tested for the antiviral activity against Parainfluenza-3 virus in Simian Vero cells; format: functional; conditions: Chlorocebus sabaeus; summary of the method: as §2
MOLT-4 [25] = assay: Tested for in vitro cytostatic activity against Human lymphoblast Molt-4 (Clone8); format: functional, cell-based; summary of the method: as §1

Row | Compound | IC50 (CCRF-CEM) | IC50 (FM3A) | IC50 (L1210) | MIC (E6SM [1]) | MIC (E6SM [2]) | MIC (E6SM [3]) | MIC (E6SM [4]) | MCC (E6SM [5]) | MIC (HeLa [6]) | MIC (HeLa [7]) | MCC (HeLa [8]) | IC50 (MOLT-4 [9]) | Ki (Adenosylhomocysteinase [10]) | MCC (Vero [11]) | MIC (Vero [12]) | MIC (Vero [13]) | MIC (Vero [14]) | MIC (Vero [15]) | Ratio [16] | K inact (Adenosylhomocysteinase [17]) | further results
1 | C=C(Br)[C@H]1OC(n2cnc3c(N)ncnc32)[C@H](O)[C@@H]1O (some centres undefined) | 13 µM | 47 µM | 25 µM |  |  |  |  |  |  |  |  |  |  |  |  |  |  |  |  |  | 
2 | Nc1ncnc2c1ncn2C1O[C@H](/C=C/I)[C@@H](O)[C@H]1O (some centres undefined) | 26 µM | 15 µM | 15 µM | > 100 µg/mL | > 100 µg/mL | 7 µg/mL (≈ 18 µM) | 2 µg/mL (≈ 5.14 µM) | ≥ 200 µg/mL | > 100 µg/mL | 7 µg/mL (≈ 18 µM) | 200 µg/mL | 18 µM | 0.096 µM | ≥ 200 µg/mL | > 200 µg/mL | > 200 µg/mL | > 200 µg/mL | > 200 µg/mL | 0.6 | 0.058 min⁻¹ | 
3 | Nc1ncnc2c1ncn2[C@@H]1O[C@H](/C=C\Cl)[C@@H](O)[C@H]1O | 86 µM | 164 µM | 143 µM | 70 µg/mL (≈ 235 µM) | > 100 µg/mL | 20 µg/mL (≈ 67.2 µM) | 20 µg/mL (≈ 67.2 µM) | ≥ 200 µg/mL | > 100 µg/mL | 70 µg/mL (≈ 235 µM) | ≥ 200 µg/mL | 117 µM |  | ≥ 100 µg/mL | > 100 µg/mL | 70 µg/mL (≈ 235 µM) | 20 µg/mL (≈ 67.2 µM) | 70 µg/mL (≈ 235 µM) |  |  | 
4 | Nc1ncnc2c1ncn2C1O[C@H](/C=C/F)[C@@H](O)[C@H]1O (some centres undefined) | 147 µM | 287 µM | 301 µM | > 200 µg/mL | 150 µg/mL (≈ 533 µM) | 70 µg/mL (≈ 249 µM) | 100 µg/mL (≈ 356 µM) | > 200 µg/mL |  | > 100 µg/mL | > 200 µg/mL | 266 µM | 1.3 µM | > 200 µg/mL | 150 µg/mL (≈ 533 µM) |  | 200 µg/mL (≈ 711 µM) | 70 µg/mL (≈ 249 µM) | 0.008 | 0.01 min⁻¹ | MIC (HeLa [18]): > 100 µg/mL; MIC (HeLa [19]): 150 µg/mL (≈ 533 µM)
5 | Nc1ncnc2c1ncn2[C@@H]1O[C@H](/C=C/Cl)[C@@H](O)[C@H]1O | 99 µM | 160 µM | 139 µM | > 200 µg/mL | > 200 µg/mL | 70 µg/mL (≈ 235 µM) | 70 µg/mL (≈ 235 µM) | 400 µg/mL | > 200 µg/mL | > 200 µg/mL | ≥ 200 µg/mL | 80 µM | 0.11 µM | ≥ 200 µg/mL | > 200 µg/mL | > 100 µg/mL | > 100 µg/mL | > 100 µg/mL | 0.13 | 0.014 min⁻¹ | MIC (HeLa [19]): > 200 µg/mL
6 | Cc1ccc(S(=O)(=O)/C=C/[C@H]2OC(n3cnc4c(N)ncnc43)[C@H](O)[C@@H]2O)cc1 (some centres undefined) | 20 µM | 208 µM | 54 µM | 20 µg/mL (≈ 47.9 µM) |  | 20 µg/mL (≈ 47.9 µM) | > 100 µg/mL |  | > 400 µg/mL | > 400 µg/mL |  | 32 µM |  |  |  | > 400 µg/mL | > 400 µg/mL | > 400 µg/mL |  |  | MIC (E6SM [20]): 20 µg/mL (≈ 47.9 µM); MCC (E6SM [21]): 200 µg/mL; MIC (HeLa [19]): > 400 µg/mL; MCC (HeLa [22]): > 400 µg/mL; MCC (Vero [23]): > 400 µg/mL; MIC (Vero [24]): > 400 µg/mL
7 | Nc1ncnc2c1ncn2[C@@H]1O[C@H](/C=C\Br)[C@@H](O)[C@H]1O | 65 µM | 134 µM | 104 µM | 70 µg/mL (≈ 205 µM) | > 200 µg/mL | 150 µg/mL (≈ 438 µM) | 150 µg/mL (≈ 438 µM) | > 200 µg/mL | > 200 µg/mL | 150 µg/mL (≈ 438 µM) | > 200 µg/mL | 93 µM |  | ≥ 200 µg/mL | 150 µg/mL (≈ 438 µM) | 150 µg/mL (≈ 438 µM) | 20 µg/mL (≈ 58.5 µM) | > 100 µg/mL |  |  | MIC (HeLa [19]): > 200 µg/mL
8 | Nc1ncnc2c1ncn2[C@@H]1O[C@H](/C=C/Br)[C@@H](O)[C@H]1O | 56 µM | 60 µM | 42 µM | 150 µg/mL (≈ 438 µM) |  | 20 µg/mL (≈ 58.5 µM) | 7 µg/mL (≈ 20.5 µM) | ≥ 200 µg/mL | > 100 µg/mL | 7 µg/mL (≈ 20.5 µM) | ≥ 200 µg/mL |  | 0.134 µM | ≥ 200 µg/mL | > 200 µg/mL | > 100 µg/mL | > 100 µg/mL | > 100 µg/mL | 0.21 | 0.028 min⁻¹ | MIC (E6SM [20]): > 100 µg/mL; IC50 (MOLT-4 [25]): 56 µM
9 | Nc1ncnc2c1ncn2[C@@H]1O[C@H](/C=C\I)[C@@H](O)[C@H]1O | 32 µM | 43 µM | 43 µM | > 200 µg/mL | > 200 µg/mL | 20 µg/mL (≈ 51.4 µM) | 7 µg/mL (≈ 18 µM) | > 200 µg/mL | > 200 µg/mL | 7 µg/mL (≈ 18 µM) | > 200 µg/mL | 21 µM |  | > 200 µg/mL | > 200 µg/mL | > 200 µg/mL | > 200 µg/mL | 100 µg/mL (≈ 257 µM) |  |  | 
